Experimental data from different studies.
Target: Casein kinase II subunit alpha (CSNK2A1, Homo sapiens, UniProt P68400)

Compound | effect on | action | method | tested at | measurement | value
O=C(Nc1ccc(Oc2ccc(F)cc2)cc1)N1CCc2ncccc2[C@H]1c1ccc(F)cc1 | cell-free assay |  | competition with immobilised ligand | 1 µM | remaining binding | 99%
CCN(CC)c1ccc(C2=NNC(=O)CC2C)cc1[N+](=O)[O-] (centres unmarked) | enzyme activity | inhibitor |  | 10 µM | remaining activity | 96%
C[C@@H]1CN(c2cc(-c3n[nH]c4ccc(OC5(C)CC5)cc34)ncn2)C[C@H](C)O1 | cell-free assay |  | competition with immobilised ligand | 0.1 µM | remaining binding | 66%
Cc1ccc(Nc2nccc(N(C)c3ccc4c(C)n(C)nc4c3)n2)cc1S(N)(=O)=O | enzyme activity | inhibitor |  | 10 µM | inhibition | -7%
Oc1cccc(-c2nc(N3CCOCC3)c3oc4ncccc4c3n2)c1 | enzyme activity | inhibitor |  | 10 µM | remaining activity | 102%
COc1cc2ncnc(Nc3ccc(Oc4ccccc4)cc3C)c2cc1OC | enzyme activity | inhibitor |  | 1 µM | inhibition | 11%
N#CCCc1ccc2c(c1)-c1[nH]c3ccc([N+](=O)[O-])cc3c1CC(=O)N2 | cell-free assay |  |  | 0.5 µM | remaining signal | 91.2%
Nc1cnc(N2CCc3cc(S(=O)(=O)Nc4c(F)cc(Cl)cc4F)cc(N4CCCC4=O)c32)nc1 | cell-free assay |  | competition with immobilised ligand | 1 µM | remaining binding | 100%
Cc1cnc(NC2CCOCC2)nc1-n1cnc(C(=O)NC(CN)c2cc(F)cc(Cl)c2)c1 (centres unmarked) | enzyme activity | inhibitor | radiometric | 1 µM | remaining activity | 106%
CNC(=O)c1cc(Oc2ccc(NC(=O)Nc3ccc(Cl)c(C(F)(F)F)c3)cc2)ccn1 | cell-free assay |  |  | 0.5 µM | remaining signal | 108%
Cn1c2c(c3ccc(Cl)c(Cl)c31)C(C#N)C(C)(C)NC2=O (centres unmarked) | thermal stability |  | DSF | 10 µM | ΔTm | 2.6 °C
FC(F)(F)c1ccc2c(c1)nc(-c1cccnc1)n2C1CC1 | cell-free assay |  | competition with immobilised ligand | 1 µM | remaining binding | 100%
Nc1nc(NC2CCCCC2)sc1C(=O)c1ccccc1 | enzyme activity | inhibitor |  | 10 µM | remaining activity | 114%
Cn1c2c(c3ccc(Cl)c(Cl)c31)C(C#N)C1(CCCCC1)NC2=O (racemic) | thermal stability |  | DSF | 10 µM | ΔTm | 0.7 °C
CC(C)(C)c1nc2c(s1)c1nc(N)ncc1c1ccc(NS(=O)(=O)c3c(F)cccc3F)c(F)c12 | enzyme activity | inhibitor | radiometric | 1 µM | remaining activity | 88%
Cn1c2c(Cl)c(Cl)ccc2c2cc(N)[nH]c(=O)c21 | thermal stability |  | DSF | 10 µM | ΔTm | 2.8 °C
Cn1cc(Cl)c2c(Oc3c(F)cc(Nc4cc(Cl)nc(N)n4)cc3F)ccnc21 | cell-free assay |  | competition with immobilised ligand | 0.1 µM | remaining binding | 98%
CCN(CC)CCNC(=O)c1c(C)[nH]c(/C=C2\C(=O)Nc3ccc(F)cc32)c1C | enzyme activity | inhibitor |  | 10 µM | inhibition | 22%
O=C(N1CCS(=O)(=O)CC1)N1C[C@H](c2ccc(OC(F)(F)F)cc2)C[C@H](c2nc(C3CC3)no2)C1 | cell-free assay |  | competition with immobilised ligand | 1 µM | remaining binding | 100%
Cc1ccc(C(=O)NCc2ccsc2)cc1C#Cc1cn(C(C)C)c2ncnc(N)c12 | enzyme activity | inhibitor |  | 1 µM | activity vs control | 94%
